ChEMBL document CHEMBL1671800, “Synthesis and antimycobacterial properties of N-substituted 6-amino-5-cyanopyrazine-2-carboxamides” (2011)
≈ marks a conversion by molar mass, not a printed value. Calls of active or inactive are those of the source. No cut-off for these calls is given here.

How the values were obtained:
[1] = system: Mycobacterium tuberculosis; test: Antimycobacterial activity against Mycobacterium tuberculosis H37Rv CNCTC My 331/88 after 14 days by microdilution method; assay type: functional; settings: H37Rv CNCTC My 331/88, 336 h
In short: (§1)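 Compounds in DMSO were diluted in Šula's semisynthetic medium, pH 5.5, to final 200–3.125 μg/mL, with DMSO at most 1% (v/v). Mycobacteria were added as a suspension in isotonic saline and grown at 37 °C. MIC was read visually after 14 days as the lowest concentration inhibiting growth.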

Mycobacterium kansasii = test: Antimycobacterial activity against Mycobacterium kansasii CNCTC My 235/80 after 6 days by microdilution method; assay type: functional; settings: CNCTC My 235/80, 144 h
In short: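 Compounds were dissolved in DMSO and diluted in Šula's semisynthetic medium at pH 5.5, at final concentrations of 200 to 3.125 μg/mL in twofold steps; DMSO stayed ≤1% v/v. The strain was added as a suspension in isotonic saline and incubated at 37 °C. Growth was read visually after 6 days; MIC is the lowest concentration that inhibited growth. Pyrazinamide served as standard.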

Mycobacterium avium [2] = test: Antimycobacterial activity against Mycobacterium avium CNCTC My 80/72 after 14 days by microdilution method; assay type: functional; settings: CNCTC My 80/72, 336 h; in short: as §1
Mycobacterium avium [3] = test: Antimycobacterial activity against Mycobacterium avium CNCTC My 152/73 after 14 days by microdilution method; assay type: functional; settings: CNCTC My 152/73, 336 h; in short: as §1
Staphylococcus aureus [4] = test: Antibacterial activity against Staphylococcus aureus CCM 4516/08 after 24 to 48 hrs by broth microdilution method; assay type: functional, organism-based
In short: (§2)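 Strains subcultured on Mueller-Hinton agar at 35 °C and passaged onto MHA before testing. Inoculum suspended in sterile 0.85% saline and adjusted to 0.5 McFarland (1.5×10^8 CFU/mL). Compounds in DMSO (final ≤1% v/v) in Mueller-Hinton broth at pH 7.0, with medium and DMSO-alone controls. Static incubation at 35 °C; MIC taken as 95% growth inhibition versus control at 24 and 48 h.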

Escherichia coli = test: Antibacterial activity against Escherichia coli CCM 4517 after 24 to 48 hrs by broth microdilution method; assay type: functional, organism-based; in short: as §2
Pseudomonas aeruginosa = test: Antibacterial activity against Pseudomonas aeruginosa CCM 1961 after 24 to 48 hrs by broth microdilution method; assay type: functional, organism-based; in short: as §2
Staphylococcus aureus [5] = test: Antibacterial activity against methicillin-resistant Staphylococcus aureus H 5996/08 after 24 to 48 hrs by broth microdilution method; assay type: functional, organism-based
In short: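 Strains were subcultured on Mueller-Hinton agar at 35 °C, and the inoculum was suspended in 0.85% saline to 0.5 McFarland (1.5×10^8 CFU/mL). Microdilution was done in Mueller-Hinton broth, pH 7.0, with final DMSO at most 1% (v/v). MIC, set at 95% growth inhibition versus control, was read after 24 and 48 h of static incubation at 35 °C.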

[6] = system: Staphylococcus epidermidis; test: Antibacterial activity against Staphylococcus epidermidis H 6966/08 after 24 to 48 hrs by broth microdilution method; assay type: functional, organism-based
Enterobacter sp. = test: Antibacterial activity against Enterobacter sp. J 14365/ 08 after 24 to 48 hrs by broth microdilution method; assay type: functional, organism-based
Klebsiella pneumoniae [7] = test: Antibacterial activity against Klebsiella pneumoniae D11750/08 after 24 to 48 hrs by broth microdilution method; assay type: functional, organism-based
Klebsiella pneumoniae [8] = test: Antibacterial activity against ESBL-positive Klebsiella pneumoniae J 14368/08 after 24 to 48 hrs by broth microdilution method; assay type: functional, organism-based

N#Cc1ncc(C(N)=O)nc1NC1CCCC1
MIC [1]: > 200 mg/L
MIC (Mycobacterium kansasii): > 200 mg/L
MIC (Mycobacterium avium [2]): > 200 mg/L
MIC (Mycobacterium avium [3]): > 200 mg/L
Activity (Staphylococcus aureus [4]): inactive
Activity (Escherichia coli): inactive
Activity (Pseudomonas aeruginosa): inactive
Activity (Staphylococcus aureus [5]): inactive
Activity [6]: inactive
Activity (Enterobacter sp.): inactive
Activity (Klebsiella pneumoniae [7]): inactive
Activity (Klebsiella pneumoniae [8]): inactive

CCCCCCCNc1nc(C(N)=O)cnc1C#N
MIC [1]: 12.5 mg/L (≈ 47.8 µM)
MIC (Mycobacterium kansasii): 100 mg/L (≈ 383 µM)
MIC (Mycobacterium avium [2]): 100 mg/L (≈ 383 µM)
MIC (Mycobacterium avium [3]): 100 mg/L (≈ 383 µM)
Activity (Staphylococcus aureus [4]): inactive
Activity (Escherichia coli): inactive
Activity (Pseudomonas aeruginosa): inactive
Activity (Staphylococcus aureus [5]): inactive
Activity [6]: inactive
Activity (Enterobacter sp.): inactive
Activity (Klebsiella pneumoniae [7]): inactive
Activity (Klebsiella pneumoniae [8]): inactive

N#Cc1ncc(C(N)=O)nc1NC1CCCCC1
MIC [1]: > 200 mg/L
MIC (Mycobacterium kansasii): > 200 mg/L
MIC (Mycobacterium avium [2]): > 200 mg/L
MIC (Mycobacterium avium [3]): > 200 mg/L
Activity (Staphylococcus aureus [4]): inactive
Activity (Escherichia coli): inactive
Activity (Pseudomonas aeruginosa): inactive
Activity (Staphylococcus aureus [5]): inactive
Activity [6]: inactive
Activity (Enterobacter sp.): inactive
Activity (Klebsiella pneumoniae [7]): inactive
Activity (Klebsiella pneumoniae [8]): inactive

NC(=O)c1cnccn1 [PYRAZINAMIDE]
MIC [1]: 12.5 mg/L (≈ 102 µM)
MIC (Mycobacterium kansasii): > 200 mg/L
MIC (Mycobacterium avium [2]): > 200 mg/L
MIC (Mycobacterium avium [3]): > 200 mg/L

CNc1nc(C(N)=O)cnc1C#N
MIC [1]: 200 mg/L (≈ 1130 µM)
MIC (Mycobacterium kansasii): > 200 mg/L
MIC (Mycobacterium avium [2]): > 200 mg/L
MIC (Mycobacterium avium [3]): > 200 mg/L
Activity (Staphylococcus aureus [4]): inactive
Activity (Escherichia coli): inactive
Activity (Pseudomonas aeruginosa): inactive
Activity (Staphylococcus aureus [5]): inactive
Activity [6]: inactive
Activity (Enterobacter sp.): inactive
Activity (Klebsiella pneumoniae [7]): inactive
Activity (Klebsiella pneumoniae [8]): inactive

CCCCNc1nc(C(N)=O)cnc1C#N
MIC [1]: > 200 mg/L
MIC (Mycobacterium kansasii): > 200 mg/L
MIC (Mycobacterium avium [2]): > 200 mg/L
MIC (Mycobacterium avium [3]): > 200 mg/L
Activity (Staphylococcus aureus [4]): inactive
Activity (Escherichia coli): inactive
Activity (Pseudomonas aeruginosa): inactive
Activity (Staphylococcus aureus [5]): inactive
Activity [6]: inactive
Activity (Enterobacter sp.): inactive
Activity (Klebsiella pneumoniae [7]): inactive
Activity (Klebsiella pneumoniae [8]): inactive

CCCCCCNc1nc(C(N)=O)cnc1C#N
MIC [1]: 12.5 mg/L (≈ 50.5 µM)
MIC (Mycobacterium kansasii): > 200 mg/L
MIC (Mycobacterium avium [2]): > 200 mg/L
MIC (Mycobacterium avium [3]): > 200 mg/L
Activity (Staphylococcus aureus [4]): inactive
Activity (Escherichia coli): inactive
Activity (Pseudomonas aeruginosa): inactive
Activity (Staphylococcus aureus [5]): inactive
Activity [6]: inactive
Activity (Enterobacter sp.): inactive
Activity (Klebsiella pneumoniae [7]): inactive
Activity (Klebsiella pneumoniae [8]): inactive

N#Cc1ncc(C(N)=O)nc1N1CCOCC1
MIC [1]: > 200 mg/L
MIC (Mycobacterium kansasii): > 200 mg/L
MIC (Mycobacterium avium [2]): > 200 mg/L
MIC (Mycobacterium avium [3]): > 200 mg/L
Activity (Staphylococcus aureus [4]): inactive
Activity (Escherichia coli): inactive
Activity (Pseudomonas aeruginosa): inactive
Activity (Staphylococcus aureus [5]): inactive
Activity [6]: inactive
Activity (Enterobacter sp.): inactive
Activity (Klebsiella pneumoniae [7]): inactive
Activity (Klebsiella pneumoniae [8]): inactive
